The structures appear in SMILES notation. Values after ≈ are worked out from the molar mass of the structure shown. Active and inactive are the calls of the source. The calls are words filed in the database; no cut-off is given here.

The test system of one assay is Klebsiella pneumoniae. As to the kind of experiment: Antimicrobial activity against Klebsiella pneumoniae ATCC 700603 at 128 uM after 24 to 48 hrs by two-fold broth microdilution method. The assay is classed as functional, organism-based. The procedure, abridged:
(§1)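 Antibacterial microdilution in CAMH, inoculum 0.5 McFarland diluted in saline/CAMH, 35 °C for 18 h, with further reads at 24 and 48 h. Activity is scored at the maximum tested concentration, 128 µM. Triplicate.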
In general terms: In broth dilution the organism is exposed to a series of concentrations in liquid medium.

In assay [1] the test system is Escherichia coli. As to the kind of experiment: Antimicrobial activity against Escherichia coli ATCC 25922 at 128 uM after 24 to 48 hrs by two-fold broth microdilution method. It counts as functional, organism-based. The procedure, abridged: as §1
In another assay the test system is Serratia marcescens. As to the kind of experiment: Antimicrobial activity against Serratia marcescens ATCC 14576 at 128 uM after 24 to 48 hrs by two-fold broth microdilution method. It counts as functional, organism-based. The procedure, abridged: as §1
Assay [2] has as its system Staphylococcus aureus. As to the kind of experiment: Antimicrobial activity against Staphylococcus aureus ATCC 29213 after 24 to 48 hrs by two-fold broth microdilution method. It counts as functional.
For assay [3], the system named is Staphylococcus aureus. As to the kind of experiment: Antimicrobial activity against Staphylococcus aureus ATCC 29213 after 18 hrs by modified broth microdilution method. It counts as functional. The essentials:
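PGI90, the concentration giving 90% growth inhibition, fitted with an exponential growth curve from at least seven concentrations of the MIC assay. Inhibition % = [(Ac − Ap)/Ac] × 100 from A620 of drug-free control versus drug-treated culture. Checked by a modified broth microdilution (Phase 2).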

The next assay has as its system Enterobacter cloacae. As to the kind of experiment: Antimicrobial activity against Enterobacter cloacae ATCC 23355 at 128 uM after 24 to 48 hrs by two-fold broth microdilution method. The assay is classed as functional, organism-based. The essentials:
as §1

A further assay has as its system Candida albicans. As to the kind of experiment: Antimicrobial activity against Candida albicans ATCC 537Y after 48 hrs by two-fold broth microdilution method. It counts as functional. The procedure, abridged: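 Two-fold serial dilutions in RPMI 1640 per CLSI M27-A2. Stocks in DMSO/RPMI 1:20 v/v. Test range 1.0–64 µM. Inoculum set to 0.5 McFarland, then diluted in saline and RPMI 1640. Plates held at 35 °C for 48 h. MIC is the lowest concentration giving prominent growth reduction. Run in triplicate.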

Another assay has as its system Enterococcus faecalis. As to the kind of experiment: Antimicrobial activity against Enterococcus faecalis ATCC 29212 after 24 to 48 hrs by two-fold broth microdilution method. The assay is classed as functional.
Assay [4] deals with Escherichia coli. As to the kind of experiment: Antimicrobial activity against Escherichia coli ATCC 25922 after 24 to 48 hrs by two-fold broth microdilution method. The assay is classed as functional.

The MIC is the least concentration at which growth counts as inhibited. A high value points to a need for much substance. One may read the MIC90 as an inhibitory concentration at the 90% level, which refers to growth in some studies and to a panel of isolates in others. As to `CCCc1ccc(C2=NN(C(C)=O)C(c3ccc([N+](=O)[O-])o3)O2)cc1` (stereo not given), the result in the assay on Klebsiella pneumoniae, in the assay with Escherichia coli [1], in the assay with Serratia marcescens and with Enterobacter cloacae was inactive. Further, the values for the MIC in the assay with Staphylococcus aureus [2] and with Candida albicans were 8 µM (≈ 2.75 µg/mL) and 32 µM (≈ 11 µg/mL), respectively. Besides, the MIC90 in the assay with Staphylococcus aureus [2] was found to be 15.4 µM (≈ 5.28 µg/mL); with Candida albicans it was 46 µM (≈ 15.8 µg/mL). The “log(1/MIC>90)” value in the assay on Staphylococcus aureus [3] is on record as 4.81.
As to `CC(=O)N1N=C(c2ccc(C)cc2)OC1c1ccc([N+](=O)[O-])o1` (stereo not given), the result with Klebsiella pneumoniae, in the assay on Escherichia coli [1], in the assay with Serratia marcescens and with Enterobacter cloacae was inactive. In addition, the minimum inhibitory concentration (MIC) in the assay with Staphylococcus aureus [2] worked out at 8 µM (≈ 2.52 µg/mL); with Candida albicans, 32 µM (≈ 10.1 µg/mL). Further, the results for the MIC90 in the assay with Staphylococcus aureus [2] and in the assay with Candida albicans were 12.2 µM (≈ 3.85 µg/mL) and 49.9 µM (≈ 15.7 µg/mL), respectively. Also, the “log(1/MIC>90)” value with Staphylococcus aureus [3] amounted to 4.91.
Take `Cc1ccc(C(=O)N/N=C/c2ccc([N+](=O)[O-])o2)cc1`: the outcome in the assay with Klebsiella pneumoniae, in the assay with Escherichia coli [1], with Serratia marcescens and in the assay with Enterobacter cloacae was inactive. The MIC is 8 µM (≈ 2.19 µg/mL) against Staphylococcus aureus [2], 32 µM (≈ 8.74 µg/mL) in the assay on Candida albicans and 8 µM (≈ 2.19 µg/mL) in the assay with Enterococcus faecalis. Moreover, the MIC90 worked out at 9.42 µM (≈ 2.57 µg/mL) against Staphylococcus aureus [2], 58.3 µM (≈ 15.9 µg/mL) against Candida albicans and 14.2 µM (≈ 3.87 µg/mL) in the assay with Enterococcus faecalis. The “log(1/MIC>90)” value in the assay on Staphylococcus aureus [3] turned out to be 4.97.
Turning to `CCc1ccc(C2=NN(C(C)=O)C(c3ccc([N+](=O)[O-])o3)O2)cc1` (stereo not given), the result in the assay with Klebsiella pneumoniae, in the assay on Escherichia coli [1], in the assay with Serratia marcescens and in the assay on Enterobacter cloacae was inactive. For the same molecule, the MIC came to 8 µM (≈ 2.63 µg/mL) against Staphylococcus aureus [2] and 32 µM (≈ 10.5 µg/mL) in the assay with Candida albicans. Moreover, the figures for the MIC90 against Staphylococcus aureus [2] and against Candida albicans were 10.2 µM (≈ 3.34 µg/mL) and 48.2 µM (≈ 15.9 µg/mL), respectively. In the assay with Staphylococcus aureus [3], the “log(1/MIC>90)” value came out at 4.99.
`CC(=O)N1N=C(c2ccccc2)OC1c1ccc([N+](=O)[O-])o1` (stereo not given): the result in the assay with Klebsiella pneumoniae, with Escherichia coli [1], in the assay with Serratia marcescens and in the assay on Enterobacter cloacae was inactive. The MIC with Staphylococcus aureus [2] worked out at 4 µM (≈ 1.21 µg/mL); in the assay with Candida albicans, 8 µM (≈ 2.41 µg/mL); in the assay on Enterococcus faecalis it was 32 µM (≈ 9.64 µg/mL). Further, the figures for the MIC90 with Staphylococcus aureus [2], with Candida albicans and with Enterococcus faecalis were 8.93 µM (≈ 2.69 µg/mL), 15.8 µM (≈ 4.77 µg/mL) and 52.9 µM (≈ 15.9 µg/mL), respectively. Further, the “log(1/MIC>90)” value in the assay on Staphylococcus aureus [3] is 5.05.
For the molecule `CC(=O)N1N=C(c2ccc(F)cc2)OC1c1ccc([N+](=O)[O-])o1` (stereo not given), the outcome in the assay on Klebsiella pneumoniae, with Serratia marcescens and with Enterobacter cloacae was inactive. Besides, the MIC in the assay on Staphylococcus aureus [2] amounted to 8 µM (≈ 2.55 µg/mL); against Escherichia coli [4] it was 64 µM (≈ 20.4 µg/mL); against Candida albicans it was 32 µM (≈ 10.2 µg/mL); in the assay on Enterococcus faecalis, 64 µM (≈ 20.4 µg/mL). Also, the MIC90 against Staphylococcus aureus [2] was determined as 8.43 µM (≈ 2.69 µg/mL); in the assay on Escherichia coli [4] it was 91 µM (≈ 29.1 µg/mL); in the assay with Candida albicans, 43.1 µM (≈ 13.8 µg/mL); against Enterococcus faecalis, 97.3 µM (≈ 31.1 µg/mL). The “log(1/MIC>90)” value in the assay on Staphylococcus aureus [3] is listed as 5.07.
As for `CCc1ccc(C(=O)N/N=C/c2ccc([N+](=O)[O-])o2)cc1`, the result with Klebsiella pneumoniae, in the assay on Serratia marcescens and in the assay with Enterobacter cloacae was inactive. The MIC in the assay on Staphylococcus aureus [2] was 4 µM (≈ 1.15 µg/mL); against Escherichia coli [4], 64 µM (≈ 18.4 µg/mL); against Candida albicans, 32 µM (≈ 9.19 µg/mL); against Enterococcus faecalis, 64 µM (≈ 18.4 µg/mL). Also, the MIC90 against Staphylococcus aureus [2] is 3.68 µM (≈ 1.06 µg/mL); against Escherichia coli [4], 110 µM (≈ 31.7 µg/mL); against Candida albicans, 54 µM (≈ 15.5 µg/mL); in the assay with Enterococcus faecalis it was 69.1 µM (≈ 19.9 µg/mL). For the same molecule, the “log(1/MIC>90)” value in the assay with Staphylococcus aureus [3] was found to be 5.43.
For `O=C(N/N=C/c1ccc([N+](=O)[O-])o1)c1ccc(C(F)(F)F)cc1`, the result in the assay with Klebsiella pneumoniae, in the assay on Serratia marcescens and in the assay on Enterobacter cloacae was inactive. Besides, the MIC is 4 µM (≈ 1.31 µg/mL) with Staphylococcus aureus [2], 64 µM (≈ 20.9 µg/mL) against Escherichia coli [4], 32 µM (≈ 10.5 µg/mL) in the assay with Candida albicans and 32 µM (≈ 10.5 µg/mL) in the assay with Enterococcus faecalis. Moreover, the MIC90 in the assay on Staphylococcus aureus [2] worked out at 4.34 µM (≈ 1.42 µg/mL); in the assay with Escherichia coli [4], 92.2 µM (≈ 30.2 µg/mL); in the assay on Candida albicans, 47.8 µM (≈ 15.6 µg/mL); in the assay on Enterococcus faecalis, 60.9 µM (≈ 19.9 µg/mL). In the assay with Staphylococcus aureus [3], the “log(1/MIC>90)” value is reported as 5.36.

(Values after ChEMBL document CHEMBL3259528, “Exploring 5-nitrofuran derivatives against nosocomial pathogens: synthesis, antimicrobial activity and chemometric analysis” (2014).)
